Results: ChEMBL document CHEMBL1156310, “Stepwise synthesis of oligonucleotide-peptide conjugates containing guanidinium and lipophilic groups in their 3'-termini” (Bioorg Med Chem Lett, 2010)

How the values were obtained:
[1] = tested on: SH-SY5Y; test: Antisense activity in human SH-SY5Y cells assessed as inhibition of luciferase gene expression at 60 nM after 22 hrs by luminometry in the presence of lipofectamine 2000; format: functional
How it was run: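 SH-SY5Y cells cotransfected via Lipofectamine 2000 with Renilla (target) and firefly (internal control) luciferase plasmids plus phosphorothioate ASO derivatives at 60 nM, targeting Renilla mRNA site 21-38; scrambled sequences as controls. Read-out: Renilla luciferase inhibition normalized to firefly.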

[2] = tested on: SH-SY5Y; test: Cellular uptake in human SH-SY5Y cells at 300 nM after 22 hrs by dual leucifearse reporter assay; format: ADME, cell-based; conditions: 0.3 µM
How it was run: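 Dual-luciferase plasmids (Renilla target, firefly internal control) transfected into SH-SY5Y; after 3 h, medium replaced with fresh medium containing ASO-peptide conjugates (150, 200, 300 nM) without Lipofectamine 2000. Luciferase activities measured 22 h after transfection; knockdown expressed as inhibition of Renilla expression. Phosphorothioate ASO targets Renilla mRNA 21-38 site.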

Drug uptake [2]	SMILES	inhibition at 0.06 µM [1]
	CCCCCCCCNC(=O)NCCCC[C@@H](NC(=O)CCCOP(O)(=S)OC[C@H]1O[C@@H](n2cnc3c(N)ncnc32)[C@H](O)[C@@H]1OP(O)(=S)OC[C@H]1O[C@@H](n2cnc3c(=O)[nH]c(N)nc32)[C@H](O)[C@@H]1OP(O)(=S)OC[C@H]1O[C@@H](n2cnc3c(=O)[nH]c(N)nc32)[C@H](O)[C@@H]1OP(O)(=S)OC[C@H]1O[C@@H](n2cc(C)c(=O)[nH]c2=O)C[C@@H]1OP(O)(=S)OC[C@H]1O[C@@H](n2ccc(N)nc2=O)[C@H](O)[C@@H]1OP(O)(=S)OC[C@H]1O[C@@H](n2cc(C)c(=O)[nH]c2=O)C[C@@H]1OP(O)(=S)OC[C@H]1O[C@@H](n2cc(C)c(=O)[nH]c2=O)C[C@@H]1OP(O)(=S)OC[C@H]1O[C@@H](n2cnc3c(=O)[nH]c(N)nc32)[C@H](O)[C@@H]1OP(O)(=S)OC[C@H]1O[C@@H](n2cc(C)c(=O)[nH]c2=O)C[C@@H]1OP(O)(=S)OC[C@H]1O[C@@H](n2cc(C)c(=O)[nH]c2=O)C[C@@H]1OP(O)(=S)OC[C@H]1O[C@@H](n2cc(C)c(=O)[nH]c2=O)C[C@@H]1OP(O)(=S)OC[C@H]1O[C@@H](n2ccc(N)nc2=O)[C@H](O)[C@@H]1OP(O)(=S)OC[C@H]1O[C@@H](n2ccc(N)nc2=O)[C@H](O)[C@@H]1OP(O)(=S)OC[C@H]1O[C@@H](n2cc(C)c(=O)[nH]c2=O)C[C@@H]1OP(O)(=S)OC[C@H]1O[C@@H](n2cc(C)c(=O)[nH]c2=O)C[C@@H]1OP(O)(=S)OC[C@H]1O[C@@H](n2cc(C)c(=O)[nH]c2=O)C[C@@H]1OP(O)(=S)OC[C@H]1O[C@@H](n2cnc3c(=O)[nH]c(N)nc32)[C@H](O)[C@@H]1OP(O)(=S)OC[C@H]1O[C@@H](n2ccc(N)nc2=O)[C@H](O)[C@@H]1O)C(=O)NCCCCCCO (stereo not given in full)	55%
15%	Cc1cn([C@H]2C[C@H](OP(O)(=S)OC[C@H]3O[C@@H](n4cc(C)c(=O)[nH]c4=O)C[C@@H]3OP(O)(=S)OC[C@H]3O[C@@H](n4cnc5c(=O)[nH]c(N)nc54)[C@H](O)[C@@H]3OP(O)(=S)OC[C@H]3O[C@@H](n4cc(C)c(=O)[nH]c4=O)C[C@@H]3OP(O)(=S)OC[C@H]3O[C@@H](n4cc(C)c(=O)[nH]c4=O)C[C@@H]3OP(O)(=S)OC[C@H]3O[C@@H](n4cc(C)c(=O)[nH]c4=O)C[C@@H]3OP(O)(=S)OC[C@H]3O[C@@H](n4ccc(N)nc4=O)[C@H](O)[C@@H]3OP(O)(=S)OC[C@H]3O[C@@H](n4ccc(N)nc4=O)[C@H](O)[C@@H]3OP(O)(=S)OC[C@H]3O[C@@H](n4cc(C)c(=O)[nH]c4=O)C[C@@H]3OP(O)(=S)OC[C@H]3O[C@@H](n4cc(C)c(=O)[nH]c4=O)C[C@@H]3OP(O)(=S)OC[C@H]3O[C@@H](n4cc(C)c(=O)[nH]c4=O)C[C@@H]3OP(O)(=S)OC[C@H]3O[C@@H](n4cnc5c(=O)[nH]c(N)nc54)[C@H](O)[C@@H]3OP(O)(=S)OC[C@H]3O[C@@H](n4ccc(N)nc4=O)[C@H](O)[C@@H]3O)[C@@H](COP(O)(=S)O[C@H]3[C@@H](O)[C@H](n4ccc(N)nc4=O)O[C@@H]3COP(O)(=S)O[C@H]3C[C@H](n4cc(C)c(=O)[nH]c4=O)O[C@@H]3COP(O)(=S)O[C@H]3[C@@H](O)[C@H](n4cnc5c(=O)[nH]c(N)nc54)O[C@@H]3COP(O)(=S)O[C@H]3[C@@H](O)[C@H](n4cnc5c(=O)[nH]c(N)nc54)O[C@@H]3COP(O)(=S)O[C@H]3[C@@H](O)[C@H](n4cnc5c(N)ncnc54)O[C@@H]3COP(O)(=S)OCCCC(=O)N[C@H](CCCCN)C(=O)N[C@@H](CCCCN)C(=O)N[C@H](CCCCN)C(=O)N[C@@H](CCCCN)C(=O)NCCCCCCO)O2)c(=O)[nH]c1=O (stereo not given in full)	57%
	Cc1cn([C@H]2C[C@H](OP(O)(=S)OC[C@H]3O[C@@H](n4cc(C)c(=O)[nH]c4=O)C[C@@H]3OP(O)(=S)OC[C@H]3O[C@@H](n4cnc5c(=O)[nH]c(N)nc54)[C@H](O)[C@@H]3OP(O)(=S)OC[C@H]3O[C@@H](n4cc(C)c(=O)[nH]c4=O)C[C@@H]3OP(O)(=S)OC[C@H]3O[C@@H](n4cc(C)c(=O)[nH]c4=O)C[C@@H]3OP(O)(=S)OC[C@H]3O[C@@H](n4cc(C)c(=O)[nH]c4=O)C[C@@H]3OP(O)(=S)OC[C@H]3O[C@@H](n4ccc(N)nc4=O)[C@H](O)[C@@H]3OP(O)(=S)OC[C@H]3O[C@@H](n4ccc(N)nc4=O)[C@H](O)[C@@H]3OP(O)(=S)OC[C@H]3O[C@@H](n4cc(C)c(=O)[nH]c4=O)C[C@@H]3OP(O)(=S)OC[C@H]3O[C@@H](n4cc(C)c(=O)[nH]c4=O)C[C@@H]3OP(O)(=S)OC[C@H]3O[C@@H](n4cc(C)c(=O)[nH]c4=O)C[C@@H]3OP(O)(=S)OC[C@H]3O[C@@H](n4cnc5c(=O)[nH]c(N)nc54)[C@H](O)[C@@H]3OP(O)(=S)OC[C@H]3O[C@@H](n4ccc(N)nc4=O)[C@H](O)[C@@H]3O)[C@@H](COP(O)(=S)O[C@H]3[C@@H](O)[C@H](n4ccc(N)nc4=O)O[C@@H]3COP(O)(=S)O[C@H]3C[C@H](n4cc(C)c(=O)[nH]c4=O)O[C@@H]3COP(O)(=S)O[C@H]3[C@@H](O)[C@H](n4cnc5c(=O)[nH]c(N)nc54)O[C@@H]3COP(O)(=S)O[C@H]3[C@@H](O)[C@H](n4cnc5c(=O)[nH]c(N)nc54)O[C@@H]3COP(O)(=S)O[C@H]3[C@@H](O)[C@H](n4cnc5c(N)ncnc54)O[C@@H]3COP(O)(=S)OCCCC(=O)NCCCCCCO)O2)c(=O)[nH]c1=O (stereo not given in full)	69%
	CCCCCCCCc1ccc(NC(=O)NCCCC[C@@H](NC(=O)CCCOP(O)(=S)OC[C@H]2O[C@@H](n3cnc4c(N)ncnc43)[C@H](O)[C@@H]2OP(O)(=S)OC[C@H]2O[C@@H](n3cnc4c(=O)[nH]c(N)nc43)[C@H](O)[C@@H]2OP(O)(=S)OC[C@H]2O[C@@H](n3cnc4c(=O)[nH]c(N)nc43)[C@H](O)[C@@H]2OP(O)(=S)OC[C@H]2O[C@@H](n3cc(C)c(=O)[nH]c3=O)C[C@@H]2OP(O)(=S)OC[C@H]2O[C@@H](n3ccc(N)nc3=O)[C@H](O)[C@@H]2OP(O)(=S)OC[C@H]2O[C@@H](n3cc(C)c(=O)[nH]c3=O)C[C@@H]2OP(O)(=S)OC[C@H]2O[C@@H](n3cc(C)c(=O)[nH]c3=O)C[C@@H]2OP(O)(=S)OC[C@H]2O[C@@H](n3cnc4c(=O)[nH]c(N)nc43)[C@H](O)[C@@H]2OP(O)(=S)OC[C@H]2O[C@@H](n3cc(C)c(=O)[nH]c3=O)C[C@@H]2OP(O)(=S)OC[C@H]2O[C@@H](n3cc(C)c(=O)[nH]c3=O)C[C@@H]2OP(O)(=S)OC[C@H]2O[C@@H](n3cc(C)c(=O)[nH]c3=O)C[C@@H]2OP(O)(=S)OC[C@H]2O[C@@H](n3ccc(N)nc3=O)[C@H](O)[C@@H]2OP(O)(=S)OC[C@H]2O[C@@H](n3ccc(N)nc3=O)[C@H](O)[C@@H]2OP(O)(=S)OC[C@H]2O[C@@H](n3cc(C)c(=O)[nH]c3=O)C[C@@H]2OP(O)(=S)OC[C@H]2O[C@@H](n3cc(C)c(=O)[nH]c3=O)C[C@@H]2OP(O)(=S)OC[C@H]2O[C@@H](n3cc(C)c(=O)[nH]c3=O)C[C@@H]2OP(O)(=S)OC[C@H]2O[C@@H](n3cnc4c(=O)[nH]c(N)nc43)[C@H](O)[C@@H]2OP(O)(=S)OC[C@H]2O[C@@H](n3ccc(N)nc3=O)[C@H](O)[C@@H]2O)C(=O)NCCCCCCO)cc1 (stereo not given in full)	8%
